Compound activity from PubChem BioAssay.
KCNQ1 pot: potentiators or activators of KCNQ1 channel, primary screen, cell-based, thallium flux, high-throughput; AID 2648, 2010; CHO-K1 KCNQ1, thallium flux FluxOR fluorescence; hits give high values; B-score at 10 µM; actives 0.35% (n = 310,000); Potassium voltage-gated channel subfamily KQT member 1 (Homo sapiens), P51787;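 active means fluorescence ratio B-score, a plate-corrected score, at least three library SD, with initial intensity B-score within 5 SD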
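System: CHO-K1 cells stably expressing KCNQ1 / Medium: assay buffer for compound exposure, DMSO matched across wells / Reagent: thallium- and potassium-containing depolarizing buffer / Compound: one concentration, matched DMSO / Incubation: 20 min compound pretreatment at room temperature / Measured by: kinetic FluxOR fluorescence, 10 s baseline plus 110 s post-stimulus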
KCNK3 inh: human KCNK3 channel inhibitors, primary screen, CHO cells, FluxOR thallium flux, B-score; B-score at 10 µM; FluxOR fluorescence; hits give low values; actives 0.84% (n = 340,000);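 active means B-score under library mean minus 4 SD, starting fluorescence ratio at most library mean plus 5 SD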;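 further: more negative B-score means stronger inhibition of thallium flux through KCNK3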
KCNK9 block: KCNK9 potassium channel inhibitors, primary screen, HEK293 cells, thallium flux; FluxOR thallium flux fluorescence; hits give low values; B-score at 10 µM; actives 1.2% (n = 310,000); AID 488922, 2010;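 active means ratio B-score over 3 SD below the library mean, with starting fluorescence within 5 SD of its mean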;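 further: negative B-score means less thallium flux so channel inhibition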
KCNQ1 inh: inhibitors of human KCNQ1 channel, primary screen, cell-based, thallium flux, high-throughput. Potassium voltage-gated channel subfamily KQT member 1 (Homo sapiens), P51787. CHO-K1 KCNQ1, FluxOR thallium flux fluorescence; hits give high values. B-score at 10 µM. actives 1.3% (n = 310,000). AID 2642, 2010;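 active means compounds whose thallium flux B-score, printed positive for inhibition, exceeds three library SD while starting fluorescence stays within three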;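 further: channel opened by potassium depolarization with thallium stimulus after 20 min compound exposure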
hERG protect: hERG rescue from dofetilide block, primary screen, cell-based, CHO-hERG, FluxOR thallium flux, dofetilide IC70; activation (rescue from dofetilide block), less the hit threshold, % at 10 µM; dofetilide IC70 present; actives 0.51% (n = 310,000); Voltage-gated inwardly rectifying potassium channel KCNH2 (Homo sapiens), Q12809;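 active means activation above the mean of controls blocked by dofetilide plus 5 SD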;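 further: thallium influx through hERG after potassium depolarization seen as dye fluorescence rise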
Target sequence (Q12809 whole entry, looked up): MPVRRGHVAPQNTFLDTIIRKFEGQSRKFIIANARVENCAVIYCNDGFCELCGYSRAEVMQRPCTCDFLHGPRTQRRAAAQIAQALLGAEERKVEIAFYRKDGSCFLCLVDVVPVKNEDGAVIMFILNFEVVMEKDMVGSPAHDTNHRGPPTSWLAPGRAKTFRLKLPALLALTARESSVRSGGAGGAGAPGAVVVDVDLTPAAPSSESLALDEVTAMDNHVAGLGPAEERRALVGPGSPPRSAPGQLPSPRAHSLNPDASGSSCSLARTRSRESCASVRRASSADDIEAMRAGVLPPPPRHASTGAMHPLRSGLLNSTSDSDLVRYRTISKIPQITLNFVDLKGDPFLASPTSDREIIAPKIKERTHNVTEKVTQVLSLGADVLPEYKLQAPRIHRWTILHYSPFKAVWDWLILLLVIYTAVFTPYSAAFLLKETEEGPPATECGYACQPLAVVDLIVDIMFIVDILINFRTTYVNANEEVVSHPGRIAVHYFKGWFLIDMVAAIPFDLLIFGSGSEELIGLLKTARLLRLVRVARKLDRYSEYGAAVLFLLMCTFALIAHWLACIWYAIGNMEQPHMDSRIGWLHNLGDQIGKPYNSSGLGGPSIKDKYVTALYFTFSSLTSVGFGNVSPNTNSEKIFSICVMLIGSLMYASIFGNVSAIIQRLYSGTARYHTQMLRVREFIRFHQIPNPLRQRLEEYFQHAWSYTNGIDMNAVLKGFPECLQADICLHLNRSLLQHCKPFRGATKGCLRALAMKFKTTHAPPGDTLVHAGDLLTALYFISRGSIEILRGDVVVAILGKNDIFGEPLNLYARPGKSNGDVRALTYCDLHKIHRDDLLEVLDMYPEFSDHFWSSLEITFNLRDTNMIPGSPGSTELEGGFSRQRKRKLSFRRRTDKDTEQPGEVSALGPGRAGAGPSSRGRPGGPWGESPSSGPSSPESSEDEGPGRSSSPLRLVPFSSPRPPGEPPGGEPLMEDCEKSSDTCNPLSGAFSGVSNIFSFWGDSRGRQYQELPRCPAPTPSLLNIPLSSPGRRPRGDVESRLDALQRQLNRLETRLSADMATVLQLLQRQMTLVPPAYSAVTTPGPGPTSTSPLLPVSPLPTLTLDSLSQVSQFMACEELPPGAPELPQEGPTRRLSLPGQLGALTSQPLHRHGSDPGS
Kir21 inh: inhibitors of mouse Kir2.1 inward-rectifier potassium channel; B-score at 10 µM; HEK293-Kir2.1, FluxOR thallium flux fluorescence; hits give low values; AID 1672, 2009; actives 0.85% (n = 310,000);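 active means fluorescence ratio B-score at or below minus 3 SD of library scores, with starting-brightness B-score within 2 SD, cut at about -4.2 in these data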;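 further: channel flux triggered by added potassium and thallium sulfate stimulus; B-score of peak minus minimum fluorescence over baseline after thallium stimulus; more negative B-score means stronger Kir2.1 block with less thallium influx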
Active calls of the source: *; i = inactive; . = not tested or not shown. Rows were chosen to be rich in hits. Some 3.8% of all compounds tested hit in one or more screens of this group.

SMILES	KCNQ1 pot	KCNK3 inh	KCNK9 block	KCNQ1 inh	hERG protect	Kir21 inh
O=C(Cn1cc(C(F)(F)F)cc(Cl)c1=O)NCc1ccc(F)cc1	i	i	i	i	-8	0.62
COc1cccc(C(=O)Oc2ccc(/C=N/NC(=O)c3ccncc3)cc2OC)c1	i	i	i	i	-5	0.51
CC(/C=C1\SC(=S)N(NC(=O)c2ccc(C)cc2)C1=O)=C\c1ccccc1	i	i	i	i	-12	-1.6
Cc1ccc(CNC(=O)C2CCCN(S(=O)(=O)N3CCC(C)CC3)C2)cc1 (stereo not drawn)	i	i	i	i	-9	-0.24
COc1ccccc1OCCSc1nc2ccccc2n1CCO	i	i	i	i	-11	-4.3*
Cc1ccc(-c2nc(CN(CC3CCC3)CC3CCCO3)c(C)o2)s1 (stereo not drawn)	i	i	-7.1*	i	-7	-1.3
COc1ccc(OCC(=O)Nc2ccc(C(=O)Nc3ccccc3C(=O)O)cc2)cc1	i	i	i	i	-11	1.3
OC(CNCc1cccc(Br)c1)c1ccccc1 (stereo not drawn)	i	i	i	i	-11	-4.3*
CCOP(=O)(OCC)c1nc(-c2ccc(F)cc2)oc1NCc1ccccc1	i	i	-6.6*	i	-11	-1.6
O=c1c2c(-c3ccccc3)csc2ncn1/N=C/c1cccc([N+](=O)[O-])c1O	i	i	i	i	-5	0.95
COc1ccc(CCNC(=O)/C(C#N)=C/c2cccc(OCc3ccccc3)c2)cc1OC	i	i	i	i	-13	-4.4*
CN(C)S(=O)(=O)c1cccc(NC(=O)COC(=O)/C=C/c2ccc([N+](=O)[O-])cc2)c1	i	i	i	i	8.1*	-1
NCC(c1ccccc1)(c1ccccc1)c1ccccc1	i	i	i	i	-11	-4.8*
Cc1ccc(CN2CCN(/N=C/c3ccc(O)c(O)c3)CC2)cc1	i	i	i	i	7.1*	0.8
Cn1cccc1/C=C1\SC(=S)N(NC(=O)c2cccc(Cl)c2)C1=O	.	i	.	.	.	.
COC(=O)c1sccc1NC(=O)CSc1ccccc1NS(=O)(=O)c1ccc(Cl)cc1	i	i	i	i	-1	0.27
COC(=O)c1sccc1NC(=O)CSc1ccccc1NS(=O)(=O)c1ccccc1Cl	i	i	-7.2*	i	-15	1.4
CC1CC2=C(NC(=S)NC2c2ccccc2F)/C(=C/c2ccccc2F)C1 (stereo not drawn)	i	i	i	6*	-11	2.3
O=C(CSc1nc(-c2ccc(F)cc2)cs1)NC(=O)NCc1ccco1	i	i	i	i	4.9*	1.5
CCNNC(=O)C(O)(Cc1ccccc1)Cc1ccccc1	i	i	i	i	-3	0.15
COc1ccc(CC(=O)NC2CCSc3ccccc32)c(OC)c1 (stereo not drawn)	i	i	i	i	-10	-5.9*
O=C(Nc1ccc(Cl)c(S(=O)(=O)N2CCOCC2)c1)c1ccncc1	.	i	.	.	.	.
CCOCCCNC(=O)C(c1ccc(Cl)cc1)N1CCC2(CC1)OCCO2 (stereo not drawn)	i	i	i	i	8.6*	-0.14
OC(CNCc1ccc(-c2ccccc2)cc1)c1ccccc1 (stereo not drawn)	i	i	i	i	-19	-0.06
COc1ccc(C(=O)N2CCCC(Nc3ccc(C)c(C)c3)C2)cc1F (stereo not drawn)	i	i	i	i	-14	0
SMILES	KCNQ1 pot	KCNK3 inh	KCNK9 block	KCNQ1 inh	hERG protect	Kir21 inh
CC(=O)c1c(C)[nH]c(C(=O)Nc2cccc(S(=O)(=O)N3CCCC3)c2)c1C	.	i	.	.	.	.
Cc1cc(NC(=O)COC(=O)Cn2c(C)csc2=O)ccc1Br	i	i	i	6*	-9	1.7
O=C1C=C(c2ccccc2)CO1	.	i	.	.	.	.
COc1ccc(NC(=O)c2ccc(COCC(F)(F)C(F)F)cc2)cc1	i	i	i	i	13*	-0.96
O=[N+]([O-])c1cc([N+](=O)[O-])c(Oc2ccccc2F)cc1NN1CCCCC1	i	i	i	i	-15	0.34
CCCc1cc(-c2[nH]ncc2-c2ccc3c(c2)OCCCO3)c(O)cc1O	i	i	i	6*	-28	-0.48
COc1cc(C2C=C(c3cccs3)Nc3ncnn32)cc(OC)c1OC (stereo not drawn)	.	i	.	.	.	.
COc1ccc(CCNC(=O)CCS(=O)(=O)c2ccc3c(c2)oc(=O)n3C)cc1OC	i	i	i	i	-3	1.4
Cc1cc(C)n(-c2nc3ccccc3nc2Nc2ccc3c(c2)OCO3)n1	i	i	-7.3*	i	-14	-1.8
O=c1[nH]c2c(c(=O)[nH]1)OCN(Cc1ccccc1)C2	.	i	.	.	.	.
CN(C)c1ccc(C=c2c3ccccc3n3c2c2ccccc2[n+]3C)cc1	.	i	.	.	.	.
O=C(COc1ccccc1)N1CCN(S(=O)(=O)c2cccs2)CC1	9*	i	i	i	-2	1.2
Cc1cc(-c2csc3nc[nH]c(=S)c23)cc(C)c1C	45*	i	i	i	8.1*	-0.48
O=C(Cc1noc2ccccc12)NNC(=S)Nc1ccccc1	i	i	i	i	5.7*	-0.34
O=C(NC1CCCCC1)C(c1cccnc1)N(C(=O)c1csnn1)c1ccccc1 (stereo not drawn)	i	i	i	i	-3	0.35
COc1cccc(C(C)NC(=O)Nc2ccccc2Cl)c1 (stereo not drawn)	i	i	i	i	-2	0.62
CCOc1ccc(CCNS(=O)(=O)c2cc3c(cc2C)NC(=O)CO3)cc1OCC	i	i	i	i	-6	-0.34
CC(C)C(=O)Nc1ncc(C(F)(F)F)cc1Cl	i	i	i	i	-8	1.3
COc1cccc(C(=O)c2c(-c3ccccc3)ncc3cc(OC)c(OC)cc23)c1	.	i	.	.	.	.
